Experimental data reported in ChEMBL document CHEMBL2434823, “Design, synthesis and biological activities of some 7-aminocephalosporanic acid derivatives” (Eur J Med Chem, 2013).

Experiments:
Assay type in all cases: functional
Conditions in all cases: read-out: IZ
Escherichia coli = assay: Antimicrobial activity against Escherichia coli ATCC 25922 at 10 ug
Summary of the method: (§1)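 Compounds were dissolved in […] as 20.000 µg/mL stocks. Ampicillin (10 µg) was the reference antibacterial, and DMSO diluted 1:10 was the solvent control.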

Enterococcus faecalis = assay: Antimicrobial activity against Enterococcus faecalis ATCC 29212 at 10 ug
Bacillus cereus = assay: Antimicrobial activity against Bacillus cereus 702 Roma at 10 ug
Staphylococcus aureus = assay: Antimicrobial activity against Staphylococcus aureus ATCC 25923 at 10 ug
[1] = system: Yersinia pseudotuberculosis; assay: Antimicrobial activity against Yersinia pseudotuberculosis ATCC 911 at 10 ug; summary of the method: as §1
Pseudomonas aeruginosa = assay: Antimicrobial activity against Pseudomonas aeruginosa ATCC 43288 at 10 ug

## CC1(C)S[C@@H]2[C@H](NC(=O)[C@H](N)c3ccccc3)C(=O)N2[C@H]1C(=O)O [AMPICILLIN]
Escherichia coli
  zone of inhibition at 10 µg/disc: 10 mm
Enterococcus faecalis
  zone of inhibition at 10 µg/disc: 10 mm
Bacillus cereus
  zone of inhibition at 10 µg/disc: 15 mm
Staphylococcus aureus
  zone of inhibition at 10 µg/disc: 35 mm
[1]
  zone of inhibition at 10 µg/disc: 18 mm
Pseudomonas aeruginosa
  zone of inhibition at 10 µg/disc: 18 mm
